# Source: ChEMBL document CHEMBL3739391, “Development of a potent and selective cell penetrant Legumain inhibitor” (Bioorg Med Chem Lett, 2015)
# Active and inactive are the calls of the source. No cut-off for these calls is given here.
# Tests used:
# Legumain = biological target: T1, Legumain (Homo sapiens, UniProt Q99538); test: Inhibition of recombinant human legumain using Z-Ala-Ala-Asn-MCA substrate measured every 2 mins for 60 mins by microplate reader analysis
# T1 sequence (Q99538 whole entry): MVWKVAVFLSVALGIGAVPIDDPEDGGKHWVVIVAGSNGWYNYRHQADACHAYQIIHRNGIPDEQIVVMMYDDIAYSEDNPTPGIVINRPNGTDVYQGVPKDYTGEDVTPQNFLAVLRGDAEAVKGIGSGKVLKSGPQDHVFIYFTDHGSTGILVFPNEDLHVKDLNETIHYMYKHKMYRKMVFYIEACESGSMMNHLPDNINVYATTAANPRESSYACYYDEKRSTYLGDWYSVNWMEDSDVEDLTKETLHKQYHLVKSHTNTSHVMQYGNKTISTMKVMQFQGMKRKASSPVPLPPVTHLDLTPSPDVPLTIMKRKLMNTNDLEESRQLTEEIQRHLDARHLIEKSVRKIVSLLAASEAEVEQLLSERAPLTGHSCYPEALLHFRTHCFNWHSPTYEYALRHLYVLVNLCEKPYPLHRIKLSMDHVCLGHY
# Legumain (Homo sapiens) [1] = biological target: T2, Legumain (Homo sapiens) (UniProt Q99538); test: Inhibition of legumain in human MCF7 cells using Z-Ala-Ala-Asn-MCA substrate at 30 uM incubated for 24 hrs by microplate reader analysis; format: cell-based
# T2 sequence (whole entry): T1 sequence (Q99538 whole entry)
# Method in brief: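 MCF7 cells incubated with compound at 37 °C for 24 h. Media then removed, cells washed with assay buffer and lysed. Intracellular legumain activity read in the lysate with fluorogenic substrate. Run in triplicate.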
# MCF7 [2] = test: Cytotoxicity against human MCF7 cells assessed as cell death at 30 uM incubated for 96 hrs by MTT assay; format: functional; settings: MCF7, 96 h
# Method in brief: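 MCF7 breast cancer cells were exposed to compound for 96 h, with DMSO vehicle as the control. Viability was read by MTT assay, n = 6.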
# Caspase-8 = Caspase-8 (Homo sapiens, UniProt Q14790); test: Inhibition of recombinant caspase 8 (unknown origin) using IETD-AFC fluorogenic substrate
# Sequence of Caspase-8 (Q14790 217-374 limits assumed): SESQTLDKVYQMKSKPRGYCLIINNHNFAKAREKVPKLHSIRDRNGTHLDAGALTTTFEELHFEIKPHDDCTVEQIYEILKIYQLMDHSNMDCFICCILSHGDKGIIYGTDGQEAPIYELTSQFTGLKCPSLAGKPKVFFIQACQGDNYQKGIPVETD
# Sequence of Caspase-8 (Q14790 385-479 limits assumed): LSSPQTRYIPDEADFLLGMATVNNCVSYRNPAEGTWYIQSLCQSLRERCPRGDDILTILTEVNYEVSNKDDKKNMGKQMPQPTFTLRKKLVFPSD
# Cathepsin S = Cathepsin S (Homo sapiens, UniProt P25774); test: Inhibition of recombinant cathepsin S (unknown origin) using ZVVR-AMC fluorogenic substrate
# Sequence of Cathepsin S (P25774 whole entry): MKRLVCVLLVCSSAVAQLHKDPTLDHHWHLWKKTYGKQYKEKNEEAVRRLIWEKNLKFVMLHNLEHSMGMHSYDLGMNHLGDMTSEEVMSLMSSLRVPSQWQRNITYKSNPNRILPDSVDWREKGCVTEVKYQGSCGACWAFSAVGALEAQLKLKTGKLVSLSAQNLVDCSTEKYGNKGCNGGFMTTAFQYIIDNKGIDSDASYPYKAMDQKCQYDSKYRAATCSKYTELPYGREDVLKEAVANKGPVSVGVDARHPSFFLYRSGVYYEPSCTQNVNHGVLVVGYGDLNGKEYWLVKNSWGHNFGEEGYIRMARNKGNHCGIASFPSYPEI
# Cathepsin B = Cathepsin B (Homo sapiens, UniProt P07858); test: Inhibition of recombinant cathepsin B (unknown origin) using Z-Leu-Arg-AMC fluorogenic substrate
# Caspase-3 = biological target: T3, Caspase-3 (Homo sapiens, UniProt P42574); test: Inhibition of recombinant caspase 3 (unknown origin) using DEVD-AFC fluorogenic substrate
# T3 sequence (P42574 whole entry): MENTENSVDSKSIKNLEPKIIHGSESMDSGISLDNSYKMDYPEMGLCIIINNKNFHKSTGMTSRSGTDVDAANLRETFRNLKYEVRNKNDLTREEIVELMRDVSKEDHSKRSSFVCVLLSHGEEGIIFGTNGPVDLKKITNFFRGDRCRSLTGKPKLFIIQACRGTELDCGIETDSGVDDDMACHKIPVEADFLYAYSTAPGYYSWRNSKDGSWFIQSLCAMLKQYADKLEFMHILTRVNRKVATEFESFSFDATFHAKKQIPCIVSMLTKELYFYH
# [3] = biological target: T4, Ubiquitin carboxyl-terminal hydrolase 17 (Homo sapiens, UniProt Q6R6M4); test: Inhibition of USP17 in human HEK293T cells using fluorogenic substrate ub-rhodamine110 preincubated for 30 mins followed by substrate addition measured every 4 mins for 1 hr by microplate reader analysis; format: cell-based, HEK-293T
# T4 sequence (Q6R6M4 whole entry): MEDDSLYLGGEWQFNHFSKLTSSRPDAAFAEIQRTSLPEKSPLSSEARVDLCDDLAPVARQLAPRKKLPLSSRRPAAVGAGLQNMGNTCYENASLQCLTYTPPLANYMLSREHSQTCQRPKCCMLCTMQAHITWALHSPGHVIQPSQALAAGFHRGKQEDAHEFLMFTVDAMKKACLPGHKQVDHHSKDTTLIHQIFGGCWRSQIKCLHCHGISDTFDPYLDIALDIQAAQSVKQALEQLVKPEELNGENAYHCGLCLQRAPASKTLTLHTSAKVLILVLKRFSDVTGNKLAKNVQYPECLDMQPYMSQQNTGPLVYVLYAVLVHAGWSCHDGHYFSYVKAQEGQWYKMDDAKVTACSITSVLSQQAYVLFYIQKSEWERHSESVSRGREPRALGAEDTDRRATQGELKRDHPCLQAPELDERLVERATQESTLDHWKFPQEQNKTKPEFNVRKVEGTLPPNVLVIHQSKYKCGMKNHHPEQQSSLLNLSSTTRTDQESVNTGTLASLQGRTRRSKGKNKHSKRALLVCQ
# [4] = Cytotoxicity against human MCF10A cells assessed as cell death at 150 uM incubated for 96 hrs by MTT assay; format: functional; settings: MCF-10A
# T47D = test: Cytotoxicity against human T47D cells assessed as cell viability at 30 uM incubated for 96 hrs by MTT assay; format: functional; settings: read-out: Activity
# Method in brief: (§1)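 MTT viability read-out after 96 h exposure. Compared with DMSO vehicle control. n = 6.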
# [5] = Cytotoxicity against human PC3 cells assessed as cell viability at 30 uM incubated for 96 hrs by MTT assay; format: functional; settings: PC-3, 96 h, read-out: Activity; method in brief: as §1
# [6] = Cytotoxicity against human DU145 cells assessed as cell viability at 30 uM incubated for 96 hrs by MTT assay; format: functional; settings: DU-145, 96 h, read-out: Activity; method in brief: as §1
# MCF7 [7] = test: Antimetastatic activity in human MCF7 cells assessed as inhibition of colony formation efficiency at 5 uM after 2 weeks by soft agar anchorage-independent growth assay; format: functional; settings: MCF7, 336 h
# Method in brief: (§2)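 Soft agar anchorage-independent colony formation in MCF7 and PC3 cells over 2 weeks. Compound and media refreshed every 4 days. Colonies quantified relative to DMSO vehicle-treated cells. n = 5.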
# [8] = Antimetastatic activity in human PC3 cells assessed as inhibition of colony formation efficiency at 2.5 uM after 2 weeks by soft agar anchorage-independent growth assay; format: functional; settings: PC-3, 336 h; method in brief: as §2
# Legumain (Homo sapiens) [9] = biological target: T2, Legumain (Homo sapiens); test: Inhibition of legumain in human MCF7 cells using Z-Ala-Ala-Asn-MCA substrate at 30 uM incubated for 48 hrs by microplate reader analysis; format: cell-based
SMILES,IC50 (Legumain),inhibition (Legumain (Homo sapiens) [1]),also measured
N#C[C@H](CC(N)=O)NC(=O)[C@@H]1CCCN1S(=O)(=O)c1ccc(Cl)cc1,0.073 µM,0%,
N#C[C@H](CC(N)=O)NC(=O)[C@@H]1CCCN1S(=O)(=O)c1ccc(-c2cccc(F)c2)cc1,0.047 µM,42%,
Cc1ccc(-c2ccc(S(=O)(=O)N3CCC[C@H]3C(=O)N[C@H](C#N)CC(N)=O)cc2)cc1,0.032 µM,0%,
CC(C)c1ccc(-c2ccc(S(=O)(=O)N3CCC[C@H]3C(=O)N[C@H](C#N)CC(N)=O)cc2)cc1,0.005 µM,75%,
N#C[C@H](CC(N)=O)NC(=O)[C@@H]1CCCN1S(=O)(=O)c1ccc(-c2ccc(C(F)(F)F)cc2)cc1,0.121 µM,52%,
CCOc1ccc(-c2ccc(S(=O)(=O)N3CCC[C@H]3C(=O)N[C@H](C#N)CC(N)=O)cc2)cc1,0.073 µM,90%,
COc1ccc(S(=O)(=O)N2CCC[C@H]2C(=O)N[C@H](C#N)CC(N)=O)cc1,> 10 µM,,
N#C[C@H](CC(N)=O)NC(=O)[C@@H]1CCCN1S(=O)(=O)c1ccc(-c2ccc(Cl)cc2)cc1,0.045 µM,64%,
N#C[C@H](CC(N)=O)NC(=O)[C@@H]1CCCN1S(=O)(=O)c1ccc(C(F)(F)F)cc1,0.332 µM,0%,
N#Cc1ccc(-c2ccc(S(=O)(=O)N3CCC[C@H]3C(=O)N[C@H](C#N)CC(N)=O)cc2)cc1,0.033 µM,0%,
N#C[C@H](CC(N)=O)NC(=O)[C@@H]1CCCN1S(=O)(=O)c1ccc(F)cc1,0.269 µM,0%,
N#C[C@H](CC(N)=O)NC(=O)[C@@H]1CCCN1S(=O)(=O)c1ccc(Cl)cc1Cl,0.593 µM,0%,
N#C[C@H](CC(N)=O)NC(=O)[C@@H]1CCCN1S(=O)(=O)c1ccc(Br)cc1,0.282 µM,0%,
CCc1ccc(-c2ccc(S(=O)(=O)N3CCC[C@H]3C(=O)N[C@H](C#N)CC(N)=O)cc2)cc1,0.071 µM,42%,
N#C[C@H](CC(N)=O)NC(=O)[C@@H]1CCCN1S(=O)(=O)c1ccc(-c2ccccc2)cc1,0.012 µM,47%,mortality at 30 µM (MCF7 [2]): 45%; IC50 (Caspase-8): > 50 µM; IC50 (Cathepsin S): > 50 µM; IC50 (Cathepsin B): > 50 µM; IC50 (Caspase-3): > 50 µM; IC50 [3]: > 50 µM; mortality at 150 µM [4]: 0%
N#C[C@H](CC(N)=O)NC(=O)[C@@H]1CCCN1S(=O)(=O)c1ccc(-c2ccc3c(c2)OCO3)cc1,0.049 µM,49%,
CC(C)Oc1ccc(-c2ccc(S(=O)(=O)N3CCC[C@H]3C(=O)N[C@H](C#N)CC(N)=O)cc2)cc1,0.969 µM,49%,
N#C[C@H](CC(N)=O)NC(=O)[C@@H]1CCCN1S(=O)(=O)c1ccc(-c2ccc(F)cc2)cc1,0.033 µM,40%,
COc1ccc(-c2ccc(S(=O)(=O)N3CCC[C@H]3C(=O)N[C@H](C#N)CC(N)=O)cc2)cc1,0.006 µM,90%,mortality at 30 µM (MCF7 [2]): 58%; IC50 (Caspase-8): > 50 µM; IC50 (Cathepsin S): > 50 µM; IC50 (Cathepsin B): > 50 µM; IC50 (Caspase-3): > 50 µM; IC50 [3]: > 50 µM; mortality at 150 µM [4]: 0%
CC(C)(C)c1ccc(-c2ccc(S(=O)(=O)N3CCC[C@H]3C(=O)N[C@H](C#N)CC(N)=O)cc2)cc1,0.071 µM,90%,mortality at 30 µM (MCF7 [2]): 81%; viability at 30 µM (T47D): > 50%; viability at 30 µM [5]: > 50%; viability at 30 µM [6]: > 50%; inhibition at 5 µM (MCF7 [7]): 50%; inhibition at 2.5 µM [8]: 50%; IC50 (Caspase-8): > 50 µM; IC50 (Cathepsin S): > 50 µM; IC50 (Cathepsin B): > 50 µM; IC50 (Caspase-3): > 50 µM; IC50 [3]: > 50 µM; mortality at 150 µM [4]: 0%; inhibition (Legumain (Homo sapiens) [9]): Active
N#C[C@H](CC(N)=O)NC(=O)[C@@H]1CCCN1S(=O)(=O)c1ccc(-c2ccccc2Cl)cc1,0.035 µM,29%,
